From PubChem BioAssay
An excerpt weighted towards active compounds, which were near 3.5% of everything screened.
MrgX1 allo act: allosterically activates human MrgX1 receptor signaling; MrgX1-HEK293, Fluo-4 calcium flux, FDSS; hits give high values; B-score at 10 µM; hit rate 0.63% among 310,000; AID 588675;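 active = plate-corrected calcium response at least 3 library SD above typical, normal starting fluorescence, not activating the receptor alone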;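 also: compound read alongside a low EC10 to EC30 dose of BAM8-22 agonist; peak minus trough fluorescence over baseline measured at the second addition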
Target sequence (Q96LB2 whole entry, looked up): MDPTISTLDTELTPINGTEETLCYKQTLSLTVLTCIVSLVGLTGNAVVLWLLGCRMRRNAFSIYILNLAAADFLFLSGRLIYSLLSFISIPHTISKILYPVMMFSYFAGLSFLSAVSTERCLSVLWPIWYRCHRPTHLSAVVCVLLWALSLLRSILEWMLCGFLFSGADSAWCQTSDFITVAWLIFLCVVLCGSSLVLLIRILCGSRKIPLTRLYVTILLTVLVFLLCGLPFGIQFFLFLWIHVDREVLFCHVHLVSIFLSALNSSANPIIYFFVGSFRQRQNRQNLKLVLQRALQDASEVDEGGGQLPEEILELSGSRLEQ
RGS4 act: potentiators or activators of RGS4; hit rate 0.92% among 310,000; HEK293 M3R/inducible RGS4, carbachol calcium flux Fluo4; hits give low values; AID 463111; B-score at 10 µM;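 active = B-score of the integrated calcium signal more than 4 SD below the library mean, with starting fluorescence not abnormally high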;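 also: negative B-score means reduced calcium response which marks RGS4 activation or potentiation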
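Assay system: Inducible-RGS4 HEK293 cells carrying M3 receptor | Schedule: Compound preincubation 20 min at room temperature before agonist | Signal: Kinetic calcium fluorescence imaging with Fluo4-AM dye, 2 µM | Read-out basis: B score from integrated fluorescence ratio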
MrgX1 antagonist: blocks BAM8-22 activation of human MrgX1 receptor; B-score at 10 µM; MRGX1-HEK293 calcium flux, Fluo-4, BAM8-22 antagonism; hits give low values; AID 588676; hit rate 1.3% among 310,000; Q96LB2;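 active = calcium-response B-score plate-corrected more than 3 library SD below zero, starting fluorescence within 5 deviations, no agonist response on first addition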;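 also: peak minus trough fluorescence over baseline after final BAM8-22 challenge near maximal dose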
RGS4 block: human RGS4 inhibition | P49798 | AID 463165 | hit rate 0.45% among 310,000 | HEK293 M3R/RGS4 inducible, Fluo-4 calcium flux; hits give high values; triggered by carbachol at its EC20 | B-score at 10 µM;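 active = B-score, a plate-corrected calcium signal, over three deviations above library mean, with baseline fluorescence within five deviations of library mean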;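 also: RGS4 expression induced by doxycycline in cells with stable M3 receptor; B-score is computed from the integrated fluorescence ratio over baseline after carbachol; higher B-score means a larger calcium signal and so more RGS4 inhibition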
Target sequence (P49798 whole entry, looked up): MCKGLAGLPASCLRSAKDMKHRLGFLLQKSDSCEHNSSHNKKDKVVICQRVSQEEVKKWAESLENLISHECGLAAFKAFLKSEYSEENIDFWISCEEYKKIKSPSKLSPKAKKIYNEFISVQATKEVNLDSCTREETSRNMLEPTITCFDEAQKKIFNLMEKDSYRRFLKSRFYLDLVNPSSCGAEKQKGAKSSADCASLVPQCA
MrgX1 agonist: agonists of human MrgX1 receptor. MrgX1-HEK293 cells, Fluo-4 calcium fluorescence, agonist mode; hits give high values. B-score at 10 µM. hit rate 0.44% among 310,000. AID 588627;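 active = calcium response B-score plate-corrected fluorescence ratio at least 3 library SD, with starting fluorescence B-score inside 5 SD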
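System: HEK293 cells stably expressing human MrgX1 receptor; Dosing: test compound in the initial addition of three; Schedule: overnight plating, then 30 min 37 °C plus 30 min room-temperature dye loading; Detection: kinetic calcium dye fluorescence, Fluo-4 NW; Controls: per-plate positive and negative controls for Z′ factor.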
Large screens that a line does not name were inactive.

Cc1oc2cc3oc(=O)c(CCC(=O)NC4CC4)c(C)c3cc2c1C	none
CC(=O)Oc1ccc(N2C(=O)C3C4C=CC(CO)(O4)C3C2=O)cc1 (stereo not given)	none
O=c1c2ccccc2nc(COc2ccccc2)n1/N=C/c1c[nH]c2ccccc12	none
CSc1ccc(CN2CCN(CC=C(C)C)C(CCO)C2)cc1 (stereo not given)	none
Cc1nc(/N=C\c2ccc(N(C)C)cc2)sc1C	none
COCCNc1oc(/C=C/c2ccccc2OC)nc1S(=O)(=O)c1ccccc1	MrgX1 allo act 6.9
COc1ccccc1C(=O)NCCC(=O)N(C)CC(=O)Nc1ccc(C)cc1	MrgX1 antagonist -5.2
O=C(NCC1CCCO1)c1nn2c(C(F)(F)F)cc(-c3cc(Br)cs3)nc2c1Br (stereo not given)	MrgX1 agonist 33.3
CCC1=NN2C(=N)/C(=C/c3ccc(OS(=O)(=O)c4ccccc4)c(OC)c3)C(=O)N=C2S1	none
Cc1ccc(N2N=C(C(=O)O)CCC2=O)cc1Cl	none
COc1cccc(/C=C/C(=O)OCC(=O)c2ccc3c(c2)NC(=O)CO3)c1OC	MrgX1 allo act 11
CCCCC1S/C(=N/N=C/c2ccc(OC)cc2)N(Cc2ccc(OC)cc2)C1=O (stereo not given)	MrgX1 antagonist -5.3
COc1cc(C)ccc1OCCOCCN(C)Cc1ccccc1	MrgX1 antagonist -6.5
CC1=C(C)CS(=O)N(S(=O)(=O)c2ccc(Cl)cc2)C1 (stereo not given)	MrgX1 agonist 52
O=C(c1cccs1)N(Cc1ccc(Cl)cc1)C1CCS(=O)(=O)C1 (stereo not given)	none
COc1ccc(-c2csc3ncnc(N4CCN(S(=O)(=O)c5ccc(C(C)=O)cc5)CC4)c23)cc1	RGS4 act -7
CC(C)Oc1ccc(C(=O)Nc2c3c(nn2C(C)(C)C)CS(=O)(=O)C3)cc1	none
S=C(NCCC(c1ccccc1)c1ccccc1)Nc1cccc(Cl)c1	RGS4 act -7.6
CCOCCCn1c(=N)c(C(=O)NCc2ccc3c(c2)OCO3)cc2c(=O)n3cccc(C)c3nc21	RGS4 act -8.5
COc1ccc(N2C(=O)[C@@H]3[C@H](C2=O)[C@H]2c4ccccc4C=CN2[C@@H]3C(=O)Nc2ccccc2)cc1	MrgX1 antagonist -7.1 (no result: RGS4 act, RGS4 block)
CCOC(=O)/C(C#N)=C/c1cc2ccc(C)cc2nc1Cl	none
CC(C)OP(=O)(c1ccc(N(C)C)cc1)C(O)c1ccc(N(C)C)cc1 (stereo not given)	none
Brc1ccccc1/C=N/Nc1ccc2ccccc2n1	MrgX1 allo act 11.2
O=C1/C(=C/c2ccccc2)CCC1C1CCCC1 (stereo not given)	none
CCN(CC(=O)NCc1cccs1)C(=O)/C=C/c1ccc(Cl)c(Cl)c1	none
CCOCCCn1c(=S)[nH]c2cc(C(=O)NCc3ccc(F)cc3)ccc2c1=O	none
c1cc2c3c(cccc3c1)C(N1CCCCCC1)=N2	RGS4 act -7.4
Cc1ccc(/C=C2\SC(=S)N(CCCC(=O)Nc3ccccc3C(=O)O)C2=O)cc1	MrgX1 antagonist -5.4
O=C(NC(=S)NNC(=O)c1ccccc1O)c1ccc(F)cc1	none
COc1ccc(CCNC(=O)c2cccc(C(=O)NCCc3ccc(OC)cc3)n2)cc1	MrgX1 antagonist -4.83
CCOc1ccc(/C=C2\SC(=S)NC2=O)cc1OC	none
CC(C)Cc1nnc(NC(=O)CCC(=O)N2CC(C)CC(C)C2)s1 (stereo not given)	none
CCCN(CCC)C(=O)Cn1c(=O)c2ccccc2n2c(=S)sc(-c3ccccc3C)c12	MrgX1 antagonist -4.6
CCOC(=O)Cc1csc(NC(=S)NC(=O)c2ccc([N+](=O)[O-])cc2)n1	none
Cc1ccc(S(=O)(=O)N2[C@@H](c3cccc(Cl)c3)C(C(=O)O)=CC[C@H]2c2ccc(Cl)cc2)cc1	none (no result: RGS4 act, RGS4 block)
O=C(C1CCN(S(=O)(=O)c2cc(Cl)ccc2Cl)CC1)N1CCOCC1	none
CC(C)c1ccc(/C=C2\CC/C(=C\C=N\N(C)C)C2=O)cc1	none
Cc1nn(C)c(C)c1/C=N/N=C1\CCC2C3CCc4cc(O)ccc4C3CCC12C (stereo not given)	MrgX1 antagonist -5.64
CCOC(=O)C1=C(C)N=c2s/c(=C\c3ccc(C(=O)O)cc3)c(=O)n2C1c1ccc(F)cc1 (stereo not given)	RGS4 act -7.41, MrgX1 antagonist -4.81
COc1ccc(NC(=O)/C(C#N)=C\c2ccc(N3CCOCC3)o2)cc1	RGS4 act -8.6
CCOC(=O)c1[nH]c2ccc(Br)cc2c1NC(=O)CCN1CCC(C)CC1	none
Cc1sc2ncnc(N3CCOCC3)c2c1C	none
CCOC(=O)N1c2ccccc2Sc2ccccc21	none
CC(=O)OC1COC(OC2C(O)C(C)OC(OC3C(OC4CCC5(C)C(CCC6(C)C5CC=C5C7CC(C)(C)CCC7(C(=O)O)CCC56C)C4(C)CO)OCC(O)C3O)C2O)C(O)C1OC(C)=O (stereo not given)	MrgX1 agonist 219 (no result: RGS4 act, RGS4 block)
O=C(COC(=O)C12CC3CC(CC(O)(C3)C1)C2)Nc1ccccc1OC(F)F	none
Cc1nnc2ccc(-c3cccc(NS(=O)(=O)c4ccccc4Cl)c3)nn12	none
Cc1ccc(C2=Nc3ccccc3N(C(=O)c3ccccc3)C(C)C2)cc1 (stereo not given)	MrgX1 antagonist -8.9
N#Cc1nccnc1S(=O)(=O)c1cccs1	RGS4 act -7.8
CCOC(=O)C1C(=O)C=C(c2ccc(Br)cc2)CC1c1ccco1 (stereo not given)	MrgX1 antagonist -5.7
CC(=O)c1cnn(-c2ccc(Cl)c(Cl)c2Cl)c1C	none
O=C(CCC1CCCCC1)NCCN1C2=NC[C@@H](Cc3ccccc3)N2C[C@H]1Cc1ccc(O)cc1	RGS4 act -7.1
COCOc1ccc(-c2oc3c(C/C=C(\C)CCC=C(C)C)ccc(O)c3c(=O)c2OCOC)c(OCOC)c1	MrgX1 antagonist -6.9
CCCC[C@@H](CN[C@H](C)CNC)NCC1CCC(C(C)(C)C)CC1 (stereo not given in full)	none
Cc1nnc(NC(=O)c2ccc(C)c(S(=O)(=O)N3CCOCC3)c2)s1	none
Fc1cccc(Cc2noc(CN3CCSCC3)n2)c1	none
Cc1c(CCOC(=O)c2ccccc2)sc[n+]1CC(=O)c1ccc(Br)cc1	RGS4 act -7.9
Cc1nn2c(-c3cccc(NC(=O)CSc4nc5ccccc5o4)c3)nnc2c2ccccc12	RGS4 act -7.92
Fc1ccc(Cn2c(SCc3ccc(F)c(F)c3)nnc2C(F)(F)F)cc1	RGS4 act -8.5
CN(C/C=C/c1ccccc1[N+](=O)[O-])Cc1ccccc1	none
Cc1cccc(CS(=O)(=O)Cc2ccc(C(=O)NC3CCCCC3)o2)c1	none
CN(C(=O)COc1ccccc1C(=O)NCCOc1ccccc1)c1ccccc1	RGS4 act -9.2, MrgX1 antagonist -5.7
COC(=O)c1cc(C(=O)OC)cc(N2C(=O)CC(Sc3nc(C)cc(C)n3)C2=O)c1 (stereo not given)	none
Cc1cc(C)c2cc(C#N)c(SCC(=O)Nc3ccc4c(c3)OCO4)nc2c1	none
